Reference: ChEMBL document CHEMBL2412964, “Discovery of novel tetrahydro-pyrazolo [4,3-c] pyridines for the treatment of neuropathic pain: synthesis and neuropharmacology” (Eur J Med Chem, 2013)

Tested on: Rattus norvegicus
Test: Antinociceptive activity in ip dosed Wistar rat chronic constriction injury model assessed as reversal of tactile allodynia after 60 mins
Assay type: functional
Conditions: 1 h
Method in brief: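 Wistar rats (200–250 g) with nerve injury, compounds i.p. in 30% v/v PEG 400; dose–response curves in each sensory test (spontaneous pain and cold allodynia as paw withdrawal duration; tactile allodynia and hyperalgesia as withdrawal threshold). ED50 linearly interpolated between doses just above and below 50% response; time of peak effect recorded.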

## CCN1CCc2c(c(C(C)(C)C)nn2C(=O)Nc2ccc(C)cc2C)C1
  ED50: 23.4 mg/kg
